The source of these data is ChEMBL document CHEMBL4266033, “Neolymphostin A Is a Covalent Phosphoinositide 3-Kinase (PI3K)/Mammalian Target of Rapamycin (mTOR) Dual Inhibitor That Employs an Unusual Electrophilic Vinylogous Ester” (J Med Chem, 2018).

A short description of experiment [1]: Inhibition of PI3K in human HeLa cells assessed as reduction in EGF-stimulated AKT phosphorylation at S473 preincubated for 10 mins followed by EGF stimulation measured after 5 mins by Western blot analysis. Type of experiment: cell-based. A digest of the protocol: (§1)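 HeLa cells were serum-starved overnight, pretreated with compound for 10 min, then stimulated with 10 ng mL-1 EGF for 5 min. Lysis was in boiling SDS sample buffer, with protein quantified at 660 nm. Equal protein was resolved by SDS-PAGE and Western blotted for pEGFR Tyr1068, pAKT Ser473/Thr308, and pERK1/2 Thr202/Tyr204 with total proteins and GAPDH, detected by ECL.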
In general terms: A western blot detects proteins with antibodies after separation by electrophoresis.

Experiment [2] addresses T1, Phosphatidylinositol 4,5-bisphosphate 3-kinase catalytic subunit gamma isoform (Homo sapiens, UniProt P48736). The experiment can be described thus: Binding affinity to human PI3Kgamma equilibrate for 1 hr followed by 30 fold dilution and re-equilibrate for 5 hrs by scan-kinetic platform assay. The method, boiled down:
(§2)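 scanKINETIC format on PI3Kα and PI3Kγ. […] Arm C: equilibrated 1 h. Arm B: equilibrated 1 h, diluted 30-fold, then re-equilibrated. Arm D: diluted immediately, then equilibrated. Kd compared with and without the dilution step to judge reversibility.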

The target in experiment [3] is T2, Phosphatidylinositol 4,5-bisphosphate 3-kinase catalytic subunit delta isoform (Homo sapiens, UniProt O00329).
T2 sequence (O00329 whole entry): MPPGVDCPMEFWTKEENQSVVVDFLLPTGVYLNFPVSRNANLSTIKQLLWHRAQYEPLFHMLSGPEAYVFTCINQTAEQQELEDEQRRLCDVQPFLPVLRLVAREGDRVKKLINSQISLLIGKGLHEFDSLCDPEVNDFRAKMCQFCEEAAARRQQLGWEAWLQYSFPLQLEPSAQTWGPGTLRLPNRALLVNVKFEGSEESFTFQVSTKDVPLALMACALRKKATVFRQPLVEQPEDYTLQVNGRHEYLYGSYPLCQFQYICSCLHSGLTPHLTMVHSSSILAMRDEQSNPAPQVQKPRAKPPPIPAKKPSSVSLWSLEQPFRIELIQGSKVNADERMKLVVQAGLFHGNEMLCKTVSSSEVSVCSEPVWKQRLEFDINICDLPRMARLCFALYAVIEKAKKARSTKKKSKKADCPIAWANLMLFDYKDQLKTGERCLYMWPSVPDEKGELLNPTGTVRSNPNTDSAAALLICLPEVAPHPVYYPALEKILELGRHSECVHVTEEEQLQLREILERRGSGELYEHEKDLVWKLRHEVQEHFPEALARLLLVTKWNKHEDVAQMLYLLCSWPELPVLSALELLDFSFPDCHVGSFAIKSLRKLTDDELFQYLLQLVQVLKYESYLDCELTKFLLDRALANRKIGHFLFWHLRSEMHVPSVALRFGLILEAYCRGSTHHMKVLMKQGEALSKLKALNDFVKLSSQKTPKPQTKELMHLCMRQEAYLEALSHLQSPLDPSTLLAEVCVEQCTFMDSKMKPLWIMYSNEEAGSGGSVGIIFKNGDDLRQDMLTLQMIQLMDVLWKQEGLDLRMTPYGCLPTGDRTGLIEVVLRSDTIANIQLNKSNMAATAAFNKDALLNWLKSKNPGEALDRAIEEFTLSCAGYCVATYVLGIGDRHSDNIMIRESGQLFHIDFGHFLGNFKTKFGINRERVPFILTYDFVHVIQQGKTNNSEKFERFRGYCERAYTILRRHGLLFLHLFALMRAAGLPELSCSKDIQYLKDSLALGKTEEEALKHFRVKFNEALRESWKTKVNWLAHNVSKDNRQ
Kind of experiment: Binding affinity to human PI3Kdelta after 1 hr by KINOMEscan assay.

Experiment [4] in a line: Inhibition of PI3K in human HeLa cells assessed as reduction in EGF-stimulated AKT phosphorylation at T308 preincubated for 10 mins followed by EGF stimulation measured after 5 mins by Western blot analysis. Type of experiment: cell-based. The method, boiled down: as §1
Experiment [5] addresses T3, Phosphatidylinositol 4,5-bisphosphate 3-kinase catalytic subunit alpha isoform (Homo sapiens, UniProt P42336). Kind of experiment: Binding affinity to human PI3Kalpha diluted 30 fold and equilibrate for 6 hrs by scan-kinetic platform assay. The method, boiled down:
as §2

In experiment [6] the target is T1, Phosphatidylinositol 4,5-bisphosphate 3-kinase catalytic subunit gamma isoform. The experiment can be described thus: Binding affinity to human PI3Kgamma diluted 30 fold and equilibrate for 6 hrs by scan-kinetic platform assay. A digest of the protocol:
as §2

In experiment [7] the target is T3, Phosphatidylinositol 4,5-bisphosphate 3-kinase catalytic subunit alpha isoform. Kind of experiment: Binding affinity to human PI3Kalpha equilibrate for 1 hr followed by 30 fold dilution and re-equilibrate for 5 hrs by scan-kinetic platform assay. The method, boiled down: as §2
Experiment [8] deals with T4, Aurora kinase A (Homo sapiens) (UniProt O14965).
T4 sequence (whole entry): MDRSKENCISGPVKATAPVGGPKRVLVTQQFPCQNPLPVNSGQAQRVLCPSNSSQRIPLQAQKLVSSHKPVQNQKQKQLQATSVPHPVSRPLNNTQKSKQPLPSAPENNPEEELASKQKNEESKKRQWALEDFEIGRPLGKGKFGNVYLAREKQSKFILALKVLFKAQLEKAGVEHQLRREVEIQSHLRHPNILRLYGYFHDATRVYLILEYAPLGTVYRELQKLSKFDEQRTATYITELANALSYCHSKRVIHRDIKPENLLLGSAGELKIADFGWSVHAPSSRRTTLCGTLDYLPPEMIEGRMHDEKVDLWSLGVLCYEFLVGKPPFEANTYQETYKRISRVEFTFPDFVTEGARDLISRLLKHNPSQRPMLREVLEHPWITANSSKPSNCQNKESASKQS
The experiment can be described thus: Binding affinity to human AURKA at 1 uM after 1 hr by KINOMEscan assay.

Experiment [9] addresses Epidermal growth factor receptor (Homo sapiens) (UniProt P00533). Kind of experiment: Inhibition of EGFR in human HeLa cells assessed as reduction in EGF-stimulated ERK1/2 phosphorylation at T202/Y204 at 0.3 to 100 nM preincubated for 10 mins followed by EGF stimulation measured after 5 mins by Western blot analysis. Type of experiment: cell-based. The method, boiled down: as §1

Active and inactive are the calls of the source. The calls are words filed in the database; no cut-off is given here.

T1 sequence (P48736 whole entry, canonical isoform): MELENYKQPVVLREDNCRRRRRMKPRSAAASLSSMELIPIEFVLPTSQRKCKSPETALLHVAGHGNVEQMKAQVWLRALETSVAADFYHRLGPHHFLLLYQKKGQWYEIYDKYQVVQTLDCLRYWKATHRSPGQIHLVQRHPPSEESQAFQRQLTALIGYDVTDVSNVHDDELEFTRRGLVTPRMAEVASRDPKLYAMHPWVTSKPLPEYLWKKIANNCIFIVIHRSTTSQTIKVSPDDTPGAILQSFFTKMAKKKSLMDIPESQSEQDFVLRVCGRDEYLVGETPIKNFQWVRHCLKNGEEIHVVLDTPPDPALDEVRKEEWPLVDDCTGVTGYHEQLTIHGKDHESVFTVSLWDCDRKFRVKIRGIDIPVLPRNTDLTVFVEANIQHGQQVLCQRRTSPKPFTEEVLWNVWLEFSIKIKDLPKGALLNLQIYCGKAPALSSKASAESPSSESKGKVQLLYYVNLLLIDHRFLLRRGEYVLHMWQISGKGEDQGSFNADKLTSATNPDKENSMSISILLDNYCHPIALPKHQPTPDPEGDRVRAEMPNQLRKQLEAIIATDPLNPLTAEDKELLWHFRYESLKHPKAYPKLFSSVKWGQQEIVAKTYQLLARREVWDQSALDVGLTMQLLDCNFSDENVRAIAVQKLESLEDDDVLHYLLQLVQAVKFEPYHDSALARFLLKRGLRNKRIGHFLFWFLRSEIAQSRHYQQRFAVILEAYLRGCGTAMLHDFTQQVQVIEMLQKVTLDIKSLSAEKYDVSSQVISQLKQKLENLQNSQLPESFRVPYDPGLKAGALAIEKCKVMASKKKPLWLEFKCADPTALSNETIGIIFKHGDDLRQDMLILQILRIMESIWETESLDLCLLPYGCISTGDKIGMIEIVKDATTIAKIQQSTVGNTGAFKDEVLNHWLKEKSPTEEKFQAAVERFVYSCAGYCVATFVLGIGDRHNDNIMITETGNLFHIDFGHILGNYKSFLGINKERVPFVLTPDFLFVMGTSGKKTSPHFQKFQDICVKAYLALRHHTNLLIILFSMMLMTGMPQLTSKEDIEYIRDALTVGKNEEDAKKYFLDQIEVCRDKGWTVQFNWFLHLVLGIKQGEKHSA
T3 sequence (P42336 whole entry, canonical isoform): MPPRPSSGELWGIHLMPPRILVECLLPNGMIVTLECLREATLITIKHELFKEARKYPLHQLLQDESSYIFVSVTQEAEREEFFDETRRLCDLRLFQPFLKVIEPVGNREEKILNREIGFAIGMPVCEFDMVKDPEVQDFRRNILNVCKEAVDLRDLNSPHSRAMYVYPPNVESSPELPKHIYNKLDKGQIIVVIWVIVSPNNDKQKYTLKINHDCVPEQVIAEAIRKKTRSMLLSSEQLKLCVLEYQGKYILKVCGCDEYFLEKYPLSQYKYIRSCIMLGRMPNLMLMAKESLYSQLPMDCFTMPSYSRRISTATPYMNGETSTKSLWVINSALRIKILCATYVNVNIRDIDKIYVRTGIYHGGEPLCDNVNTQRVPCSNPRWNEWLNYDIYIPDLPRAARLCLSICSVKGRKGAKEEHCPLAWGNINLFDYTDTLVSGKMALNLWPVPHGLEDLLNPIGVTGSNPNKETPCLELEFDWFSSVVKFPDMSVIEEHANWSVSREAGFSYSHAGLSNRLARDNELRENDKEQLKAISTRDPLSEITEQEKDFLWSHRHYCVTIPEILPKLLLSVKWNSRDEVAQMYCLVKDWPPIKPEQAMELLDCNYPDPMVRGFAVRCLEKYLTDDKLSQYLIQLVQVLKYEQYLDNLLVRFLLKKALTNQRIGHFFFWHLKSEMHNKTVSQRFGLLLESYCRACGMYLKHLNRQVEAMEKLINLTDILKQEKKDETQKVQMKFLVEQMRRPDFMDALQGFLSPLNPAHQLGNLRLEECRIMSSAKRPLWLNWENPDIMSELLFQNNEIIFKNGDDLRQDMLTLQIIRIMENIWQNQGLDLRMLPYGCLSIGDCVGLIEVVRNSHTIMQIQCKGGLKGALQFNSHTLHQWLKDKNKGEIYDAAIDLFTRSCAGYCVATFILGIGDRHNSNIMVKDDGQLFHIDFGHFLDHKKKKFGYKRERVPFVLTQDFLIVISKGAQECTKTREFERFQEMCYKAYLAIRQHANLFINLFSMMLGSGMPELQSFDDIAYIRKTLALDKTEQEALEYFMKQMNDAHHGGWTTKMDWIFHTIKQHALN
Epidermal growth factor receptor (Homo sapiens), sequence (P00533 whole entry): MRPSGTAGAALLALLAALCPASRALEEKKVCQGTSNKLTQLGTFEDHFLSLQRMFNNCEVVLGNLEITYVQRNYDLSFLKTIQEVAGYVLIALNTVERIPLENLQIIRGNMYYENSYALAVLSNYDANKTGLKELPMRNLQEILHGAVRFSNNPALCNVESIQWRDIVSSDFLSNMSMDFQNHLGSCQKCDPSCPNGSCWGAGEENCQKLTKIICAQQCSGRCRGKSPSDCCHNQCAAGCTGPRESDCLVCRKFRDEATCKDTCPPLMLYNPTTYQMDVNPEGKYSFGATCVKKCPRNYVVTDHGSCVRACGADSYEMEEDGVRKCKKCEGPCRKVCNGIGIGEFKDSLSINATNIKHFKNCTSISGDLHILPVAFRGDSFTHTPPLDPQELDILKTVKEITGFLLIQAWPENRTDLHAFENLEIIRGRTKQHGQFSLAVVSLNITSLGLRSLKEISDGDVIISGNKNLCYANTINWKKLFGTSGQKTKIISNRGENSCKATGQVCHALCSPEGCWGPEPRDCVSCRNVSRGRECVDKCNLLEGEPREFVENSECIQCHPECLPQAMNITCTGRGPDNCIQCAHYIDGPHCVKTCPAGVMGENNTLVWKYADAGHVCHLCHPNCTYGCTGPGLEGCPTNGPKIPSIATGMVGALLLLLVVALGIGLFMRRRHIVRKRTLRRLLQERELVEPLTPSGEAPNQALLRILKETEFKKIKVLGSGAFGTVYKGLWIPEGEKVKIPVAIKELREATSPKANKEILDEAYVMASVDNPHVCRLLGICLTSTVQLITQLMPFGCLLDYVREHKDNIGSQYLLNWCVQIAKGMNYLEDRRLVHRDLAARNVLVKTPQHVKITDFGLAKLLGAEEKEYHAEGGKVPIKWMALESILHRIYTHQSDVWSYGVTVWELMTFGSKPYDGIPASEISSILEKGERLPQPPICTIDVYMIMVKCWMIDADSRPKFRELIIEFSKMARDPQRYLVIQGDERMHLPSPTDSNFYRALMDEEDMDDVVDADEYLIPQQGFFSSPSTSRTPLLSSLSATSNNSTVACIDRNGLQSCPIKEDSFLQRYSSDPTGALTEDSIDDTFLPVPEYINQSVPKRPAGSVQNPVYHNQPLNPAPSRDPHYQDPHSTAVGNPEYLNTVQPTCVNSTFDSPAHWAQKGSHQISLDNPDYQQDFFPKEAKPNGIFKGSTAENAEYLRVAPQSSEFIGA

On to `CO/C=C/C(=O)c1cc2c3c(c(N)cc(NC(=O)C(C)C)c3n1)N=C2`, for which the IC50 in experiment [1] and in experiment [4] was 3 nM in each case. Also, the Kd (as a rule, the constant that tells how readily two partners part at equilibrium) in [2] is 4.4 to 7.3 nM; in experiment [3], 4.9 nM; in experiment [5], 18 to 20 nM; in [6], 80 to 100 nM; in experiment [7] it was 0.56 to 0.72 nM. The result in experiment [8] was Active. Besides, the inhibition result in experiment [9] is “inactive”.
